Experimental findings from PMC10751876 (Current research in chemical biology, 2023) are described below.

Series [1] concerns the target T1, hBRD4 (Homo sapiens, UniProt O60885). The series can be described thus: SPR binding to hBRD4. The settings on record: for Rmax: hBRD4, SPR fit, (locked) = as printed. For orientation: In SPR one partner is held on a chip, and binding of the other changes the refractive index at the surface.
Series [2] concerns the target T2, TbBdf2 (Trypanosoma brucei brucei, UniProt Q38AM1).
T2 sequence (Q38AM1 9-123): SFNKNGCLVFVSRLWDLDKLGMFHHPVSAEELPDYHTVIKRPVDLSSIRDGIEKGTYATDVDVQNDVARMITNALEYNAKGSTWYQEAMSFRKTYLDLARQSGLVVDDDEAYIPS
The experiment in a line: ITC binding to TbBdf2. The note with it: 15 °C; n set to 1.0; single experiment, error of the fit. Details: species or system T. brucei. The gist of the method: (§1)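 ITC at 15 °C. His6-tagged bromodomain protein was dialysed against 20 mM HEPES pH 7.5, 150 mM NaCl, 0.5 mM TCEP, 1% DMSO. Typically 2.0 mM protein was injected in 2–3 μL increments into 200 μM ligand in the cell. Baseline-corrected isotherms were fitted. Each titration was run at least twice; reported values come from single experiments with fit error.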

The next series relates to T. brucei parasites. The experiment in a line: Percent of live cells by forward and side scatter gating. The series is classed as cell-based. The note with it: flow cytometry live gate. An outline of the steps: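 Lister 427 L224 bloodstream parasites were cultured in HMI-9 at 37 °C, 5% CO2 and treated 48 h or 72 h at set concentrations, with DMSO controls. Viability is the percentage of cells falling in a live gate set on forward and side scatter by flow cytometry.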
(Flow cytometry measures light scatter and fluorescence of single cells or particles in a stream.)

Series [3] concerns EP1/GFP reporter parasites. The series can be described thus: EP1/GFP reporter flow cytometry in bloodstream parasites. The series is classed as cell-based, T. brucei. The note with it: for EP1/GFP mean fluorescence intensity: 3 days. The gist of the method:
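Bloodstream Lister 427 L224 T. brucei (VSG3/BES7-NeoR, VSG2/BES1-PuroR) carrying an EP1/GFP reporter construct, grown in HMI-9 at 37 °C, 5% CO2. Parasites were treated 2 or 3 days, with DMSO as vehicle control. GFP mean fluorescence intensity was read by flow cytometry. Three biological replicates, SD shown; two-tailed unpaired t-test against DMSO.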

Series [4] concerns the target T3, TbBdf3 (Trypanosoma brucei brucei, UniProt Q383S2).
T3 sequence (Q383S2 1-221): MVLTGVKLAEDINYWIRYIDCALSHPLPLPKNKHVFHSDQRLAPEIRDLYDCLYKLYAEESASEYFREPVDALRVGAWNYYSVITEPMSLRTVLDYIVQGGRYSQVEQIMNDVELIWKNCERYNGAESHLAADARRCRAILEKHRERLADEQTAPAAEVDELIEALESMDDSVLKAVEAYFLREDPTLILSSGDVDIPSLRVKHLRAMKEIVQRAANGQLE
The experiment in a line: SPR binding to TbBdf3. Set-up: species or system T. brucei. The settings on record: for Rmax: TbBdf3, SPR fit, (locked) = as printed. The gist of the method:
(§2)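 Purified His6-tagged bromodomain protein was labelled with DBCO-PEG4-NHS ester (3-fold molar excess, 2 h, room temperature), quenched with ethanolamine, and coupled to an azide chip at pH 4.0 (~6000 RU). Run in duplicate, standard error.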

The test system of series [5] is bloodstream T. brucei parasites. The series can be described thus: Growth inhibition of bloodstream parasites. The settings on record: Trypanosoma brucei, 48 h, read-out: GEC50 growth inhibition. The series is classed as cell-based. An outline of the steps:
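Lister 427 L224 bloodstream parasites were plated at 10,000 cells/ml in HMI-9 across a compound concentration series and grown 48 h at 37 °C, 5% CO2. Cells were then stained with 5 μM Sytox Orange for 15 min at 37 °C and counted by fixed-volume flow cytometry in a live/Sytox-negative gate. Dose-response metrics came from growth-rate-inhibition analysis (GRMetric).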

Series [6] has as its target T3, TbBdf3. The experiment in a line: ITC binding to TbBdf3. Details: species or system T. brucei. An outline of the steps: as §1
In series [7] the target is T2, TbBdf2. The experiment in a line: SPR binding to TbBdf2. Set-up: species or system T. brucei. The settings on record: for Rmax: SPR fit, (locked) = as printed; for Kd: read-out: SPR KD, duplicate, standard error. The gist of the method:
as §2

Series [8] deals with T1, hBRD4. The series can be described thus: ITC binding to hBRD4.
For series [9], the system named is bloodstream T. brucei parasites (procyclin protein). The series can be described thus: Procyclin surface protein expression, anti-EP1 flow cytometry. The settings on record: negative control, 3 days. Type of series: cell-based.
Series [10] can be described thus: Solubility at ITC ligand concentration. The series is classed as physicochemical. The settings on record: at 200 μM, ITC assay. A general note: ITC needs no label: the signal is the heat of the interaction.

In the case of `COc1cc2c(N[C@H](C)c3ccccn3)c(C(=O)NCCCCCCN)cnc2cc1-c1c(C)noc1C` [AP-08-188, N-(6-Aminohexyl)-7-(3,5-dimethylisoxazol-4-yl)-6-methoxy-4-((R)-1-(pyridin-2-yl)ethylamino)quinoline-3-carboxamide], the Kd at hBRD4 [1] was 0.29 ± 0.17 µM; at TbBdf3 [4], 30 ± 21 µM; at TbBdf3 [6], 87 ± 21 µM; at TbBdf2 [7], 45 ± 31 µM; on hBRD4 [8] it was 0.68 ± 0.15 µM. The Rmax was 135 ± 27 RU on hBRD4 [1], 143 ± 51 RU on TbBdf3 [4] and 85 ± 35 RU at TbBdf2 [7]. Besides, at TbBdf2 [2], the “TbBdf2, ITC KD” value was “No binding”. The “percentage of live cells compared to DMSO controls” value in the series on T. brucei parasites is reported as “significantly lower”. Besides, the “EP1/GFP mean fluorescence intensity” value in series [3] (5 μM) is “highest”. The “SPR binding to TbBdf3” value at TbBdf3 [4] is reported as “weak binding”. Also, in [5], the EC50 is 1.74 ± 0.044 µM.
As to `NCCCCCCNC(=O)c1ccccc1.O=C(O)C(F)(F)F` [AP-08-190, N-(6-aminohexyl)benzamide 2,2,2-trifluoroacetate], the “fold change in EP1/GFP mean fluorescence intensity compared to DMSO” value in series [3] (20 μM) worked out at 1.2 fold. Besides, the “procyclin surface expression” value in series [9] is on record as “Neither DMSO nor the control compound AP-08-190 increased procyclin surface expression”.
Regarding `COc1cc2c(cc1-c1ccc(C(=O)NCCCCCCCCNC(=O)OC(C)(C)C)cc1)ncc1[nH]c(=O)n([C@H](C)c3ccccn3)c12` [AP-09-008, (R)-tert-Butyl 8-(4-(8-methoxy-2-oxo-1-(1-(pyridin-2-yl)ethyl)-2,3-dihydro-1H-imidazo[4,5-c]quinolin-7-yl)benzamido)octylcarbamate], the Kd at hBRD4 [1] amounted to 6.1 ± 3.6 µM; at TbBdf3 [4], 1.43 ± 0.32 µM; on TbBdf2 [7] it was 1.68 ± 0.34 µM. For the same compound, the figures for the Rmax at hBRD4 [1], on TbBdf3 [4] and at TbBdf2 [7] were 14.2 ± 1.8 RU, 36.9 ± 1.9 RU and 27.1 ± 1.2 RU, respectively. Also, in series [10], the “solubility” value is listed as “insolubility”. Also, the “percentage of live cells compared to DMSO controls” value with T. brucei parasites is given as “significantly lower”. The “EP1/GFP mean fluorescence intensity” value in series [3] (5 μM) is “strong increase”. Further, the EC50 in series [5] is 1.27 ± 0.046 µM.
In the case of `COCCOCCOCCOC(=O)c1ccc(-c2cc3ncc4[nH]c(=O)n([C@H](C)c5ccccn5)c4c3cc2OC)cc1` [AP-09-191, (R)-2-(2-(2-Methoxyethoxy)ethoxy)ethyl 4-(8-methoxy-2-oxo-1-(1-(pyridin-2-yl)ethyl)-2,3-dihydro-1H-imidazo[4,5-c]quinolin-7-yl)benzoate], the Kd was 60 ± 26 µM on hBRD4 [1], 56 ± 31 µM at TbBdf3 [4], 22 ± 11 µM on TbBdf3 [6] and 44 ± 31 µM on TbBdf2 [7]. Besides, the Rmax on hBRD4 [1], at TbBdf3 [4] and at TbBdf2 [7] was 200 (locked) RU throughout. For the same compound, the “EP1/GFP mean fluorescence intensity” value in series [3] (20 μM) is given as “increased mean fluorescence intensity of GFP”. For the same compound, the “hBRD4, ITC KD” value on hBRD4 [8] (15 °C, n set to 1.0, single experiment, error of the fit) is given as “No binding”.

In general, Kd refers to the free concentration of one partner at which half of the binding sites on the other are occupied at equilibrium, for simple one-to-one binding.
